The record followed here is ChEMBL document CHEMBL1687781, “Comparative biochemical and computational study of the role of naturally occurring mutations at Ambler positions 104 and 170 in GES β-lactamases” (Antimicrob Agents Chemother, 2010).

Assay type in all cases: functional
The test system of test [1] is Escherichia coli. Kind of test: Antimicrobial activity against Escherichia coli DH5[alpha] transformed with pAC-ges1 plasmid encoding Beta-lactamase GES-2 E104, N170 mutant by Etest method.
In test [2] the test system is Escherichia coli. Kind of test: Antimicrobial activity against Escherichia coli DH5[alpha] transformed with pAC-ges1 plasmid encoding Beta-lactamase GES-1 E104, G170 mutant by Etest method.
Test [3] concerns Escherichia coli. Kind of test: Antimicrobial activity against Escherichia coli DH5[alpha] transformed with pAC-ges1 plasmid encoding Beta-lactamase GES-1 E104, G170 mutant in presence of at 4 ug/ml Tazobactam by Etest method. The gist of the method: (§1)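 E. coli DH5α host, either untransformed or carrying pACYC184-based clones of the GES variant genes; the source gene came from integron plasmid pBC-ges1. MICs were read by Etest following the manufacturer's recommendations, with the inhibitor held at a fixed 4 μg/ml.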

Test [4] concerns Escherichia coli. Kind of test: Antimicrobial activity against Escherichia coli DH5[alpha] transformed with pAC-ges1 plasmid encoding Beta-lactamase GES-7 K104, G170 mutant in presence of at 4 ug/ml Tazobactam by Etest method. Put shortly: as §1
For test [5], the system named is Escherichia coli. Kind of test: Antimicrobial activity against Escherichia coli DH5[alpha] transformed with pAC-ges1 plasmid encoding Beta-lactamase GES-7 K104, G170 mutant by Etest method.
For test [6], the system named is Escherichia coli. Description: Antimicrobial activity against Escherichia coli DH5[alpha] transformed with pAC-ges1 plasmid encoding Beta-lactamase GES-6 K104, S170 mutant in presence of at 4 ug/ml Tazobactam by Etest method. Put shortly: as §1
Test [7] deals with Escherichia coli. Description: Antimicrobial activity against Escherichia coli DH5[alpha] transformed with pAC-ges1 plasmid encoding Beta-lactamase GES-13 K104, N170 mutant in presence of at 4 ug/ml Tazobactam by Etest method. Put shortly:
as §1

In test [8] the test system is Escherichia coli. Description: Antimicrobial activity against Escherichia coli DH5[alpha] transformed with pAC-ges1 plasmid encoding Beta-lactamase GES-5 E104, S170 mutant in presence of at 4 ug/ml Tazobactam by Etest method. The gist of the method: as §1
The test system of test [9] is Escherichia coli. Description: Antimicrobial activity against Escherichia coli DH5[alpha] transformed with pAC-ges1 plasmid encoding Beta-lactamase GES-6 K104, S170 mutant by Etest method.
The test system of test [10] is Escherichia coli. Kind of test: Antimicrobial activity against Escherichia coli DH5[alpha] in presence of at 4 ug/ml Tazobactam by Etest method. The gist of the method:
as §1

Test [11] concerns Escherichia coli. Description: Antimicrobial activity against Escherichia coli DH5[alpha] transformed with pAC-ges1 plasmid encoding Beta-lactamase GES-2 E104, N170 mutant in presence of at 4 ug/ml Tazobactam by Etest method. The gist of the method:
as §1

In test [12] the test system is Escherichia coli. Description: Antimicrobial activity against Escherichia coli DH5[alpha] by Etest method.
Test [13] has as its system Escherichia coli. Kind of test: Antimicrobial activity against Escherichia coli DH5[alpha] transformed with pAC-ges1 plasmid encoding Beta-lactamase GES-13 K104, N170 mutant by Etest method.
Test [14] concerns Escherichia coli. Description: Antimicrobial activity against Escherichia coli DH5[alpha] transformed with pAC-ges1 plasmid encoding Beta-lactamase GES-5 E104, S170 mutant by Etest method.
Test [15] deals with Escherichia coli. Description: Antimicrobial activity against Escherichia coli DH5[alpha] transformed with pAC-ges1 plasmid encoding Beta-lactamase GES-2 E104, N170 mutant in presence of at 2 ug/ml clavulanic acid by Etest method. Put shortly:
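MIC read by Etest per the manufacturer's instructions. Host was E. coli DH5α carrying the bla_GES gene cloned into the chloramphenicol- and tetracycline-resistant vector pACYC184, with the high-copy plasmid pBC-ges1 as the gene source. The inhibitor was held at a fixed 2 μg/ml.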

Test [16] concerns Escherichia coli. Description: Antimicrobial activity against Escherichia coli DH5[alpha] transformed with pAC-ges1 plasmid encoding Beta-lactamase GES-1 E104, G170 mutant in presence of at 2 ug/ml clavulanic acid by Etest method.
Test [17] concerns Escherichia coli. Kind of test: Antimicrobial activity against Escherichia coli DH5[alpha] transformed with pAC-ges1 plasmid encoding Beta-lactamase GES-5 E104, S170 mutant in presence of at 2 ug/ml clavulanic acid by Etest method.
Test [18] relates to Escherichia coli. Description: Antimicrobial activity against Escherichia coli DH5[alpha] transformed with pAC-ges1 plasmid encoding Beta-lactamase GES-6 K104, S170 mutant in presence of at 2 ug/ml clavulanic acid by Etest method.
In test [19] the test system is Escherichia coli. Description: Antimicrobial activity against Escherichia coli DH5[alpha] transformed with pAC-ges1 plasmid encoding Beta-lactamase GES-7 K104, G170 mutant in presence of at 2 ug/ml clavulanic acid by Etest method.
The subject of test [20] is Escherichia coli. Description: Antimicrobial activity against Escherichia coli DH5[alpha] in presence of at 2 ug/ml clavulanic acid by Etest method.
For test [21], the system named is Escherichia coli. Description: Antimicrobial activity against Escherichia coli DH5[alpha] transformed with pAC-ges1 plasmid encoding Beta-lactamase GES-13 K104, N170 mutant in presence of at 2 ug/ml clavulanic acid by Etest method.

≈ marks a conversion by molar mass, not a printed value. Some results are limits rather than exact numbers.

The MIC is the smallest concentration in the dilution series that meets the test's criterion for growth inhibition. Turning to `CCN1CCN(C(=O)N[C@@H](C(=O)N[C@@H]2C(=O)N3[C@@H]2SC(C)(C)[C@@H]3C(=O)O)c2ccccc2)C(=O)C1=O` [PIPERACILLIN], the MIC in test [1] worked out at 4 µg/mL (≈ 7.73 µM); in test [2] it was 8 µg/mL (≈ 15.5 µM); in test [3] it was 1 µg/mL; in test [4], 1 µg/mL; in test [5], 12 µg/mL (≈ 23.2 µM); in test [6] it was 2 µg/mL. Besides, the MIC in [7] amounted to 1 µg/mL; in test [8], 2 µg/mL; in test [9] it was 12 µg/mL (≈ 23.2 µM); in [10] it was 1 µg/mL; in test [11] it was 1 µg/mL; in [12], 4 µg/mL (≈ 7.73 µM). Further, the minimal inhibitory concentration (MIC) in test [13] and in test [14] was 8 µg/mL (≈ 15.5 µM) in each case.
For `CC1(C)S[C@@H]2[C@H](NC(=O)[C@H](C(=O)O)c3ccsc3)C(=O)N2[C@H]1C(=O)O` [TICARCILLIN], the MIC is over 256 µg/mL in test [1]; 1.5 µg/mL in test [15]; over 256 µg/mL in test [2]; over 256 µg/mL in test [5]; 6 µg/mL in [16]; 16 µg/mL in [17]. Besides, the MIC is over 256 µg/mL in test [18]; over 256 µg/mL in [19]; over 256 µg/mL in test [9]; 4 µg/mL in test [20]; 8 µg/mL in test [21]; 4 µg/mL (≈ 10.4 µM) in [12]. The MIC in [13] and in test [14] was over 256 µg/mL in each case.
